Measured values reported in ChEMBL document CHEMBL4145657 (J Med Chem, 2018).
Calls of active or inactive are those of the source. No cut-off for these calls is given here.

Key:
[1] = target: Delta-type opioid receptor (Homo sapiens) (UniProt P41143); conditions: CHO
[2] = target: Delta-type opioid receptor (Homo sapiens) (UniProt P41143); assay: Agonist activity at human delta opioid receptor expressed in CHO cell membranes at 10 uM incubated for 60 mins by [35S]GTPgammaS binding assay; format: functional
Outline: (§1)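 CHO cell membranes expressing human κ (20 µg), µ (10 µg) or δ (7 µg) opioid receptor. Test compound at 10 µM final, with 10 µM GDP and 0.1 nM [35S]GTPγS in HEPES pH 7.4 buffer containing NaCl, MgCl2, EDTA, DTT and BSA. Incubated 60 min at 22 °C with shaking, then filtered and counted. Nonspecific binding defined with 10 µM unlabeled GTPγS.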

[3] = target: Kappa-type opioid receptor (Homo sapiens) (UniProt P41145); assay: Agonist activity at human kappa opioid receptor expressed in CHO cell membranes at 10 uM incubated for 60 mins by [35S]GTPgammaS binding assay; format: functional
Outline: as §1

[4] = target: Mu-type opioid receptor (Homo sapiens) (UniProt P35372); assay: Agonist activity at human mu opioid receptor expressed in CHO cell membranes at 10 uM incubated for 60 mins by [35S]GTPgammaS binding assay; format: functional
Outline: as §1

[5] = Clearance in Sprague-Dawley rat plasma at 5 mg/kg, sc measured after 1 to 168 hrs post dose by LC/MS-MS method; format: ADME, organism-based
Outline: (§2)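 Male Sprague Dawley rats, 10 weeks old, single subcutaneous 5 mg/kg dose at 1 mL/kg. Three rats per timepoint were killed by CO2 at 1, 4, 24, 72 and 168 h. Cardiac blood went into K3EDTA and was spun to plasma. Brains were homogenized 1:5 in 50:50 ethanol:water. Methanol precipitation used buspirone as internal standard. Analysis was by LC/MS-MS on C8 reverse phase. Parameters were taken from the apparent terminal elimination phase.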

[6] = target: Mu-type opioid receptor (Homo sapiens) (UniProt P35372); conditions: CHO
[7] = Half life in Sprague-Dawley rat plasma at 5 mg/kg, sc measured after 1 to 168 hrs post dose by LC/MS-MS method; format: ADME, organism-based; conditions: in vivo
Outline: as §2, with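 “mL/kg.” for “mL/kg. Three rats per timepoint were killed by CO2 at 1, 4, 24, 72 and 168 h.”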

[8] = rat, in vivo, sc, 5 mg/kg

Kappa-type opioid receptor (Homo sapiens), sequence (P41145 whole entry): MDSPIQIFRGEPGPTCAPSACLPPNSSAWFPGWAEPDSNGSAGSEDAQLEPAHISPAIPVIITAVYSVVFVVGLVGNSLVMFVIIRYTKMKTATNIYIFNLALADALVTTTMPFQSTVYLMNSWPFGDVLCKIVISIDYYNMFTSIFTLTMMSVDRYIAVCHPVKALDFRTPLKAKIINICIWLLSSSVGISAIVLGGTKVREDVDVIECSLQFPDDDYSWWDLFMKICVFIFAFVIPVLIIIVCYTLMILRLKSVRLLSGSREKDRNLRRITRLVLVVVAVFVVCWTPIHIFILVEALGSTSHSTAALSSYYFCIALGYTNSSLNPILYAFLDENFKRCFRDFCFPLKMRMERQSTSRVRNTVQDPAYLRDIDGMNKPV
Delta-type opioid receptor (Homo sapiens), sequence (P41143 whole entry): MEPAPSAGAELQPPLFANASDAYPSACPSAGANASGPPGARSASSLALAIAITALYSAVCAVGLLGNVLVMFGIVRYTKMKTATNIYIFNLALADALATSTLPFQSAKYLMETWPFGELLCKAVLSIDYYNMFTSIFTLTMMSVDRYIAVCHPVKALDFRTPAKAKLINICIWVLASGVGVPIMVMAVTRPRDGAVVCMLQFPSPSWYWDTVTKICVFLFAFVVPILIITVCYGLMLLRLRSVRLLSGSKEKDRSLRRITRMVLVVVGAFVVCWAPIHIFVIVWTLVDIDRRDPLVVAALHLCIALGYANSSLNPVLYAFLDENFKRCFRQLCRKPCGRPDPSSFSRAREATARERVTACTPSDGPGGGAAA
Mu-type opioid receptor (Homo sapiens), sequence (P35372 whole entry): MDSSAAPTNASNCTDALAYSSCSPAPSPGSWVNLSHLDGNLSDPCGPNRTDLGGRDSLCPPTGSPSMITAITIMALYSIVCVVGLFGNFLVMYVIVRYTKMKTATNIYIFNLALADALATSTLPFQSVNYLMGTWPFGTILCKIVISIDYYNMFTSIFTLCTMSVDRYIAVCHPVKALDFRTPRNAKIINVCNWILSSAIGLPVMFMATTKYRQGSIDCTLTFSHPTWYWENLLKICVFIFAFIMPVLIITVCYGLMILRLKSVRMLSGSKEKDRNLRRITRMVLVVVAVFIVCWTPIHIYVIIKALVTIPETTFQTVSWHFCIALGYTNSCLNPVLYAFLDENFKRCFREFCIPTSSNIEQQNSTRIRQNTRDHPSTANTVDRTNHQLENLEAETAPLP

Ke [1]	Activity [2]	Activity [3]	Activity [4]	SMILES	CL/F [5]	Ke [6]	t1/2 [7]	Tmax [8]
> 3000 nM	inactive	inactive	inactive	CC(C)[C@H](CC1CCCCC1)NC(=O)[C@@H]1Cc2ccc(O)cc2CN1				
	inactive	inactive	inactive	CC(C)[C@@H](CC1CCCCCC1)NC(=O)[C@H]1Cc2ccc(O)cc2CN1				
	inactive	inactive	inactive	CC(C)[C@@H](CC1CCCCC1)NC(=O)[C@H]1Cc2ccc(F)cc2CN1				
> 3000 nM	inactive	inactive	inactive	CC(C)[C@@H](CC1CCCCC1)NC(=O)[C@@H]1Cc2ccc(O)cc2CN1				
	inactive	inactive	inactive	CC(C)[C@@H](CC1CCCC1)NC(=O)[C@@]1(C)Cc2ccc(O)cc2CN1				
	inactive	inactive	inactive	CC(C)[C@@H](CC1CCCC1)NC(=O)[C@H]1Cc2ccc(C(N)=O)cc2CN1				
	inactive	inactive	inactive	COc1ccc2c(c1)CN[C@@H](C(=O)N[C@H](CC1CCCCC1)C(C)C)C2				
	inactive	inactive	inactive	O=C(N[C@H](CC1CCCCC1)c1ccccc1)[C@H]1Cc2ccc(O)cc2CN1				
				CC(C)[C@@H](CN1CC[C@@](C)(c2cccc(O)c2)[C@@H](C)C1)NC(=O)[C@H]1Cc2ccc(O)cc2CN1 [JDTIC]			28.4 h	
> 3000 nM	inactive	inactive	inactive	CC(C)[C@H](CC1CCCCC1)NC(=O)[C@H]1Cc2ccc(O)cc2CN1				
	inactive	inactive	inactive	O=C(N[C@H](CC1CCCC1)C1CC1)[C@H]1Cc2ccc(O)cc2CN1				
	inactive	inactive	inactive	CC(C)[C@@H](CC1CCC1)NC(=O)[C@H]1Cc2ccc(O)cc2CN1				
	inactive	inactive	inactive	CC(C)[C@@H](CC1CCCCC1)NC(=O)[C@H]1Cc2ccc(O)cc2CN1C				
	inactive	inactive	inactive	O=C(N[C@H](CC1CCCCC1)C1CC1)[C@H]1Cc2ccc(O)cc2CN1				
	inactive	inactive	inactive	O=C(NCCC1CCCCC1)[C@H]1Cc2ccc(O)cc2CN1				
	inactive	inactive	inactive	CC(C)[C@@H](CC1CCCCC1)NC(=O)[C@H]1Cc2ccccc2CN1				

SMILES	Ke [1]	Activity [2]	Activity [3]	Activity [4]	CL/F [5]	Ke [6]	t1/2 [7]	Tmax [8]
CC(C)[C@@H](CC1CCCCC1)NC(=O)[C@H]1Cc2ccc(C(N)=O)cc2CN1		inactive	inactive	inactive	71.2 mL/min/kg			
CC1CCC(C[C@@H](NC(=O)[C@H]2Cc3ccc(O)cc3CN2)C(C)C)CC1 (some centres undefined)		inactive	inactive	inactive				
CC(C)[C@@H](CC1CCCC1)NC(=O)[C@H]1Cc2ccc(O)cc2CN1	1570 nM	inactive	inactive	inactive	130 mL/min/kg	344 nM	32.1 h	
CC(C)[C@@H](CC1CCCCC1)NC(=O)[C@H]1Cc2ccc(O)cc2CN1		inactive	inactive	inactive	98.6 mL/min/kg		34.2 h	1 h
